RORA inh = blocks the human nuclear receptor RORA. P35398. CHO-K1 Gal4-RORA LBD luciferase reporter, luminescence. inhibition, % at 10 µM. actives 0.43% (n = 65,000);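 active = inhibition above the mean of all tested compounds plus 3 SD, cut at about 52% in these data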;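 note: 0% = RORA-transfected cells with DMSO and 100% = mock-transfected cells lacking RORA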
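Test system: CHO-K1 cells with Gal4-hRORA LBD fusion and pG5-luc reporter | Timing: 20 h compound treatment, 37 °C | Detection: Luminescence from basal luciferase reporter expression | Read-out basis: % inhibition of basal luciferase versus +RORA/-RORA DMSO controls | Repeats: One measurement per compound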
Starred values were filed as active, the others as inactive. The sample as a whole holds a higher share of hits than the screen did.

SMILES	RORA inh
CC(=O)OC(C(=O)Nc1ccccc1)C(C)S(=O)(=O)c1ccccc1 (configuration not stated)	20
COc1cc(OC)cc(-c2cc3nc(C)c(CCC(=O)O)c(C)n3n2)c1	77*
O=S1(=O)C=C(Sc2nnc(-c3ccccc3)o2)c2ccccc21	80*
CC1=C(C(N)=O)C(c2ccccc2)n2nc(-c3cccc(C)c3)nc2N1 (configuration not stated)	-2
O=C(CCNS(=O)(=O)c1cccc2nsnc12)N1CC(=O)N(CCc2ccccc2)C(=O)C1	3
Cc1ccc(C2=Nc3ccccc3NC(C)(c3ccc(C)o3)C2)o1 (configuration not stated)	-53
O=C(NCc1ccco1)c1cnn2c(C(F)(F)F)cc(-c3cccs3)nc12	2
COC(=O)c1c(-c2cccs2)csc1NC(=O)c1cccnc1	4
CCc1ccc(-c2nc(CN3CCCC(C(=O)NCCc4ccc(OC)c(OC)c4)C3)c(C)o2)cc1 (configuration not stated)	-11
Cc1cc(C(=O)CSc2nc3ccccc3[nH]2)c(C)n1C	-59
O=c1oc2c3c4c(cc2cc1-c1nc2ccccc2[nH]1)CCCN4CCC3	-52
Cc1nn(-c2nc3ccccc3s2)c(N)c1Sc1ccc(F)cc1	-26
O=C(C1CCC(=O)N1Cc1ccccc1Cl)N1CCN(c2cccc(Cl)c2)CC1 (configuration not stated)	-3
COc1cccc2sc(Nc3nc(-c4ccccn4)cs3)nc12	69*
Cc1ccc(C)n1/N=C1/NC(=O)CS1	10
COC(=O)C(O)(NC(=O)NC(C)=O)C(F)(F)F (configuration not stated)	-28
O=C1C(=O)N(CCCN2CCOCC2)C(c2ccccn2)/C1=C(\O)c1ccc2c(c1)OCCO2 (configuration not stated)	-9
CCCCn1c(SCC(=O)NCc2ccco2)nnc1-c1ccoc1C	6
CC1CC(C)CN(C(=O)CSc2nnc(-c3ccc(Cl)s3)o2)C1 (configuration not stated)	-10
COC(=O)c1sc(NC(=O)c2ccoc2C)nc1C	-8
CCCCC(=O)NCCNc1nc2c(c(=O)n(C)c(=O)n2C)n1Cc1ccc(F)cc1	10
Cc1csc(SCC(=O)c2cc(C)n(Cc3cccs3)c2C)n1	77*
COc1ccc(C(=O)NCC(C)CN(C)C)cc1 (configuration not stated)	-7
Cc1cc(N2CCN(c3nc4ccccc4s3)CC2)n2ncnc2n1	75*
COc1cccc(-c2cc(C(F)(F)F)nc(NCc3ccco3)n2)c1	18
SMILES	RORA inh
Cc1ccc(NC(=O)Cc2nn(C)c(=O)c3ccccc23)cc1F	76*
Cn1c(SCC(N)=O)nnc1C1CCN(C(=O)NCc2ccccc2)CC1	-13
Cc1cc(C(=O)Nc2c(F)cc(F)cc2Br)c(C)o1	18
Cc1cc(Nc2ccc(C)c(C)c2)n2nc(C)nc2n1	-38
CCc1nnc2c3cnn(-c4ccc(C)c(C)c4)c3ncn12	-57
COc1ccc(Cc2nnc(NC(=O)Cc3cccs3)s2)cc1OC	-5
O=c1c2[nH]c3ccccc3c2ncn1C1CCCCC1	-61
CN(CC(=O)Nc1nccs1)S(=O)(=O)c1ccc(F)cc1	-6
COc1cccc(Nc2nc(-c3sc(N)nc3C)cs2)c1	-27
Clc1ccc(C2=Nn3c(nnc3-c3n[nH]c4c3CCC4)SC2)cc1	17
CN(C)c1ccc(NC(=O)c2ccc(COc3cccc(Cl)c3)o2)cc1	-73
Cn1c(CCNC(=O)c2ccccc2F)nnc1SCc1nc2ccccc2c(=O)[nH]1	0
Cc1cc(C(=O)Nc2cccc(C(=O)O)c2)oc1C	74*
O=C(NC1CCN(Cc2ccccc2)CC1)C1CCCN(S(=O)(=O)c2cccc3nonc23)C1 (configuration not stated)	9
CCOc1ccc(-c2cc(CCCC(=O)NCc3ccco3)no2)cc1	58*
O=C(CSc1cn(Cc2ccccc2)c2ccccc12)Nc1nccs1	-76
CCOC(=O)N1CCN(C2=NC3(CCCCC3)C(C#N)C(=O)N2)CC1 (configuration not stated)	-8
CCCCC(=O)Nc1ccc(NC(=O)c2cccnc2)cn1	-6
COc1ccc(CCNC(=O)c2nnn(CC(=O)Nc3ccccc3)c2N)cc1OC	-2
CCOC(=O)N1CCC(NC(=O)Cn2ncn3c(cc4sc(CC)cc43)c2=O)CC1	7
O=S(=O)(NC1CC2CCC1C2)c1ccc(Br)s1 (configuration not stated)	13
Cc1nc2ccc(S(=O)(=O)NCC(=O)N3CCc4ccccc4C3)cc2s1	-16
CC(C)Cn1c(N)c(C(=O)CSc2ccc3c(c2)OCCO3)c(=O)n(C)c1=O	78*
Cc1c(C)[n+](=O)c(-c2ccco2)c(C)n1[O-]	22
CN(C)c1ccc(-c2nc3ccccc3n2C)cc1	62*
C=CCNC(=O)c1ccccc1NC(=O)c1ccccc1	19
Cn1c(-c2ccccc2)cc2c3no[n+]([O-])c3ccc21	66*

Screens (PubChem)
